Reference: ChEMBL document CHEMBL2086252, “Syntheses and evaluation of anticonvulsant activity of novel branched alkyl carbamates” (J Med Chem, 2012)
Activity calls are given as the source filed them. The calls are words filed in the database; no cut-off is given here.

Columns and labels:
Mus musculus [1] = experiment: Anticonvulsant activity in albino CF1 mouse assessed as protection against subcutaneous metrazol-induced seizures at 300 mg/kg, ip after 0.5 hrs; assay type: functional, organism-based; design: dose 300 mg/kg
Method in brief: (§1)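 Mice dosed ip at 30, 100 or 300 mg/kg, then tested 0.5 h and 4 h after administration in the MES or scMet test. Protection was recorded as animals protected over animals tested. Neurotoxicity was recorded as motor impairment or sedation, as animals affected over animals tested.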

Rattus norvegicus [2] = experiment: Anticonvulsant activity in Sprague-Dawley albino rat assessed as protection against maximal electroshock-induced seizures at 30 mg/kg, po after 2 hrs; assay type: functional, organism-based; design: dose 30 mg/kg
Method in brief: (§2)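 Rats dosed orally. Anti-MES protection was scored as animals protected over animals tested at each time after dosing. Neurotoxicity was scored as motor impairment or sedation, as animals affected over animals tested.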

Mus musculus [3] = experiment: Neurotoxicity in albino CF1 mouse assessed as minimal motor impairment at 100 mg/kg, ip after 0.5 hrs by rotarod test; assay type: toxicity, organism-based; design: dose 100 mg/kg, route intraperitoneal; details: in vivo; method in brief: as §1
Mus musculus [4] = experiment: Neurotoxicity in albino CF1 mouse assessed as minimal motor impairment at 30 mg/kg, ip after 4 hrs by rotarod test; assay type: toxicity, organism-based; design: dose 30 mg/kg, route intraperitoneal; details: in vivo; method in brief: as §1
Rattus norvegicus [5] = experiment: Neurotoxicity in pilocarpine-induced status epilepticus Sprague-Dawley albino rat model assessed as minimal motor impairment at 100 mg/kg, ip after 0.25 hr by rotarod test; assay type: toxicity, organism-based; design: dose 100 mg/kg, route intraperitoneal; details: in vivo
Rattus norvegicus [6] = experiment: Neurotoxicity in pilocarpine-induced status epilepticus Sprague-Dawley albino rat model assessed as minimal motor impairment at 30 mg/kg, ip after 4 hrs by rotarod test; assay type: toxicity, organism-based; design: dose 30 mg/kg, route intraperitoneal; details: in vivo
Method in brief: (§3)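 Rat pilocarpine status epilepticus model: test carbamate given at 0 or 30 min after the first observed Racine stage 3 motor seizure, which marks SE onset. Neurotoxicity was scored within the same model.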

Mus musculus [7] = experiment: Neurotoxicity in albino CF1 mouse assessed as minimal motor impairment at 30 mg/kg, ip after 0.5 hrs by rotarod test; assay type: toxicity, organism-based; design: dose 30 mg/kg, route intraperitoneal; details: in vivo; method in brief: as §1
Mus musculus [8] = experiment: Anticonvulsant activity in albino CF1 mouse assessed as protection against subcutaneous metrazol-induced seizures at 30 mg/kg, ip after 0.5 hrs; assay type: functional, organism-based; design: dose 30 mg/kg; method in brief: as §1
Rattus norvegicus [9] = experiment: Anticonvulsant activity in Sprague-Dawley albino rat assessed as protection against maximal electroshock-induced seizures at 30 mg/kg, po after 4 hrs; assay type: functional, organism-based; design: dose 30 mg/kg; method in brief: as §2
Rattus norvegicus [10] = experiment: Neurotoxicity in pilocarpine-induced status epilepticus Sprague-Dawley albino rat model assessed as minimal motor impairment at 100 mg/kg, ip after 2 hrs by rotarod test; assay type: toxicity, organism-based; design: dose 100 mg/kg, route intraperitoneal; details: in vivo
Rattus norvegicus [11] = experiment: Neurotoxicity in pilocarpine-induced status epilepticus Sprague-Dawley albino rat model assessed as minimal motor impairment at 100 mg/kg, ip after 4 hrs by rotarod test; assay type: toxicity, organism-based; design: dose 100 mg/kg, route intraperitoneal; details: in vivo
Mus musculus [12] = experiment: Anticonvulsant activity in albino CF1 mouse assessed as protection against subcutaneous metrazol-induced seizures at 100 mg/kg, ip after 4 hrs; assay type: functional, organism-based; design: dose 100 mg/kg; method in brief: as §1
Rattus norvegicus [13] = experiment: Neurotoxicity in pilocarpine-induced status epilepticus Sprague-Dawley albino rat model assessed as minimal motor impairment at 300 mg/kg, ip after 2 hrs by rotarod test; assay type: toxicity, organism-based; design: dose 300 mg/kg, route intraperitoneal; details: in vivo; method in brief: as §3
Mus musculus [14] = experiment: Anticonvulsant activity in albino CF1 mouse assessed as protection against subcutaneous metrazol-induced seizures at 300 mg/kg, ip after 4 hrs; assay type: functional, organism-based; design: dose 300 mg/kg; method in brief: as §1
Rattus norvegicus [15] = experiment: Neurotoxicity in pilocarpine-induced status epilepticus Sprague-Dawley albino rat model assessed as minimal motor impairment at 300 mg/kg, ip after 1 hr by rotarod test; assay type: toxicity, organism-based; design: dose 300 mg/kg, route intraperitoneal; details: in vivo; method in brief: as §3
Rattus norvegicus [16] = experiment: Neurotoxicity in Sprague-Dawley albino rat assessed as minimal motor impairment at 30 mg/kg, po by rotarod test; assay type: toxicity, organism-based; design: dose 30 mg/kg, route oral; details: in vivo; method in brief: as §2
Mus musculus [17] = experiment: Neurotoxicity in albino CF1 mouse assessed as minimal motor impairment at 100 mg/kg, ip after 4 hrs by rotarod test; assay type: toxicity, organism-based; design: dose 100 mg/kg, route intraperitoneal; details: in vivo; method in brief: as §1
Mus musculus [18] = experiment: Neurotoxicity in albino CF1 mouse assessed as minimal motor impairment at 300 mg/kg, ip after 0.5 hrs by rotarod test; assay type: toxicity, organism-based; design: dose 300 mg/kg, route intraperitoneal; details: in vivo; method in brief: as §1
Rattus norvegicus [19] = experiment: Neurotoxicity in pilocarpine-induced status epilepticus Sprague-Dawley albino rat model assessed as minimal motor impairment at 100 mg/kg, ip after 0.5 hrs by rotarod test; assay type: toxicity, organism-based; design: dose 100 mg/kg, route intraperitoneal; details: in vivo
Rattus norvegicus [20] = experiment: Neurotoxicity in pilocarpine-induced status epilepticus Sprague-Dawley albino rat model assessed as minimal motor impairment at 30 mg/kg, ip after 2 hrs by rotarod test; assay type: toxicity, organism-based; design: dose 30 mg/kg, route intraperitoneal; details: in vivo; method in brief: as §3
Mus musculus [21] = experiment: Anticonvulsant activity in albino CF1 mouse assessed as protection against maximal electroshock-induced seizures at 30 mg/kg, ip after 4 hrs; assay type: functional, organism-based; design: dose 30 mg/kg; method in brief: as §1
Mus musculus [22] = experiment: Neurotoxicity in albino CF1 mouse assessed as minimal motor impairment at 300 mg/kg, ip after 4 hrs by rotarod test; assay type: toxicity, organism-based; design: dose 300 mg/kg, route intraperitoneal; details: in vivo; method in brief: as §1
Mus musculus [23] = experiment: Anticonvulsant activity in albino CF1 mouse assessed as protection against subcutaneous metrazol-induced seizures at 100 mg/kg, ip after 0.5 hrs; assay type: functional, organism-based; design: dose 100 mg/kg; method in brief: as §1
Mus musculus [24] = experiment: Anticonvulsant activity in albino CF1 mouse assessed as protection against maximal electroshock-induced seizures at 300 mg/kg, ip after 4 hrs; assay type: functional, organism-based; design: dose 300 mg/kg; method in brief: as §1
Mus musculus [25] = experiment: Anticonvulsant activity in albino CF1 mouse assessed as protection against maximal electroshock-induced seizures at 300 mg/kg, ip after 0.5 hrs; assay type: functional, organism-based; design: dose 300 mg/kg; method in brief: as §1
Rattus norvegicus [26] = experiment: Anticonvulsant activity in Sprague-Dawley albino rat assessed as protection against maximal electroshock-induced seizures at 30 mg/kg, po after 1 hr; assay type: functional, organism-based; design: dose 30 mg/kg; method in brief: as §2
Mus musculus [27] = experiment: Anticonvulsant activity in albino CF1 mouse assessed as protection against subcutaneous metrazol-induced seizures at 30 mg/kg, ip after 4 hrs; assay type: functional, organism-based; design: dose 30 mg/kg; method in brief: as §1
Rattus norvegicus [28] = experiment: Neurotoxicity in pilocarpine-induced status epilepticus Sprague-Dawley albino rat model assessed as minimal motor impairment at 300 mg/kg, ip after 0.25 hr by rotarod test; assay type: toxicity, organism-based; design: dose 300 mg/kg, route intraperitoneal; details: in vivo; method in brief: as §3
Rattus norvegicus [29] = experiment: Neurotoxicity in pilocarpine-induced status epilepticus Sprague-Dawley albino rat model assessed as minimal motor impairment at 300 mg/kg, ip after 0.5 hrs by rotarod test; assay type: toxicity, organism-based; design: dose 300 mg/kg, route intraperitoneal; details: in vivo; method in brief: as §3
Rattus norvegicus [30] = experiment: Neurotoxicity in pilocarpine-induced status epilepticus Sprague-Dawley albino rat model assessed as minimal motor impairment at 300 mg/kg, ip after 4 hrs by rotarod test; assay type: toxicity, organism-based; design: dose 300 mg/kg, route intraperitoneal; details: in vivo; method in brief: as §3
Rattus norvegicus [31] = experiment: Neurotoxicity in pilocarpine-induced status epilepticus Sprague-Dawley albino rat model assessed as minimal motor impairment at 30 mg/kg, ip after 1 hr by rotarod test; assay type: toxicity, organism-based; design: dose 30 mg/kg, route intraperitoneal; details: in vivo; method in brief: as §3
Mus musculus [32] = experiment: Anticonvulsant activity in albino CF1 mouse assessed as protection against maximal electroshock-induced seizures at 100 mg/kg, ip after 4 hrs; assay type: functional, organism-based; design: dose 100 mg/kg; method in brief: as §1
Rattus norvegicus [33] = experiment: Neurotoxicity in pilocarpine-induced status epilepticus Sprague-Dawley albino rat model assessed as minimal motor impairment at 30 mg/kg, ip after 0.5 hrs by rotarod test; assay type: toxicity, organism-based; design: dose 30 mg/kg, route intraperitoneal; details: in vivo; method in brief: as §3
Mus musculus [34] = experiment: Anticonvulsant activity in albino CF1 mouse assessed as protection against maximal electroshock-induced seizures at 30 mg/kg, ip after 0.5 hrs; assay type: functional, organism-based; design: dose 30 mg/kg; method in brief: as §1
Rattus norvegicus [35] = experiment: Neurotoxicity in pilocarpine-induced status epilepticus Sprague-Dawley albino rat model assessed as minimal motor impairment at 30 mg/kg, ip after 0.25 hr by rotarod test; assay type: toxicity, organism-based; design: dose 30 mg/kg, route intraperitoneal; details: in vivo; method in brief: as §3
Rattus norvegicus [36] = experiment: Neurotoxicity in pilocarpine-induced status epilepticus Sprague-Dawley albino rat model assessed as minimal motor impairment at 100 mg/kg, ip after 1 hr by rotarod test; assay type: toxicity, organism-based; design: dose 100 mg/kg, route intraperitoneal; details: in vivo
Rattus norvegicus [37] = experiment: Anticonvulsant activity in Sprague-Dawley albino rat assessed as protection against maximal electroshock-induced seizures at 30 mg/kg, po after 15 mins; assay type: functional, organism-based; design: dose 30 mg/kg; method in brief: as §2
Rattus norvegicus [38] = experiment: Anticonvulsant activity in Sprague-Dawley albino rat assessed as protection against maximal electroshock-induced seizures at 30 mg/kg, po after 30 mins; assay type: functional, organism-based; design: dose 30 mg/kg; method in brief: as §2

| SMILES | Activity (Mus musculus [1]) | Activity (Rattus norvegicus [2]) | Activity (Mus musculus [3]) | Activity (Mus musculus [4]) | Activity (Mus musculus [7]) | Activity (Mus musculus [8]) | Activity (Rattus norvegicus [9]) | Activity (Rattus norvegicus [10]) | Activity (Rattus norvegicus [11]) | Activity (Mus musculus [12]) | Activity (Rattus norvegicus [13]) | Activity (Mus musculus [14]) | Activity (Rattus norvegicus [15]) | Activity (Rattus norvegicus [16]) | Activity (Mus musculus [17]) | Activity (Mus musculus [18]) | Activity (Mus musculus [21]) | Activity (Mus musculus [22]) | Activity (Mus musculus [23]) | Activity (Mus musculus [24]) | also measured |
| --- | --- | --- | --- | --- | --- | --- | --- | --- | --- | --- | --- | --- | --- | --- | --- | --- | --- | --- | --- | --- | --- |
| CC(COC(N)=O)CC(C)(C)C (racemic) | Active | inactive | Non-toxic | Non-toxic | Non-toxic | inactive | inactive | Non-toxic | Non-toxic | inactive | Toxic | inactive | Toxic | Non-toxic | Non-toxic | Toxic | inactive | Non-toxic | inactive | Active | Activity (Rattus norvegicus [5]): Toxic; Activity (Rattus norvegicus [6]): Non-toxic; Activity (Rattus norvegicus [19]): Toxic; Activity (Rattus norvegicus [20]): Non-toxic; Activity (Mus musculus [25]): Active; Activity (Rattus norvegicus [26]): inactive; Activity (Mus musculus [27]): inactive; Activity (Rattus norvegicus [28]): Toxic; Activity (Rattus norvegicus [29]): Toxic; Activity (Rattus norvegicus [30]): Non-toxic; Activity (Rattus norvegicus [31]): Non-toxic; Activity (Mus musculus [32]): inactive; Activity (Rattus norvegicus [33]): Non-toxic; Activity (Mus musculus [34]): inactive; Activity (Rattus norvegicus [35]): Non-toxic |
| CCC(CC)COC(N)=O | Active | inactive | Non-toxic | Non-toxic | Non-toxic | inactive | inactive | Non-toxic | Non-toxic | inactive | Non-toxic | inactive | Non-toxic | Non-toxic | Non-toxic | Toxic | inactive | Non-toxic | inactive | inactive | Activity (Rattus norvegicus [36]): Non-toxic; Activity (Rattus norvegicus [37]): inactive; Activity (Mus musculus [25]): Active; Activity (Rattus norvegicus [26]): inactive; Activity (Mus musculus [27]): inactive; Activity (Rattus norvegicus [28]): Toxic; Activity (Rattus norvegicus [29]): Toxic; Activity (Rattus norvegicus [30]): Non-toxic; Activity (Mus musculus [32]): inactive; Activity (Rattus norvegicus [38]): inactive; Activity (Mus musculus [34]): inactive |
